Experimental data of several laboratories.
Compare with care: the assays were run in different laboratories.

SMILES | tested on | assay | system | setting | measurement | result
CC(=O)OC[C@H]1O[C@@H]([Se]Cc2ccc3ccccc3n2)[C@H](OC(C)=O)[C@@H](OC(C)=O)[C@@H]1OC(C)=O | THP-1 | cell growth or viability, WST-1 | – | 24 h | CC50 | ~50 µM
CN1CCN(c2cnc3c(cc(C(=O)NCc4ccc(Cl)cc4)c(=O)n3CC(=O)N3CC(C)(F)C3)n2)C1=O | B-95-8 | cell growth or viability, ATP luminescence | – | 5 days | CC50 | 4.61 µM
COc1ccc2c(C[Se][C@@H]3O[C@H](CO)[C@H](O)[C@H](O)[C@H]3O)cc(=O)oc2c1 | THP-1 | cell growth or viability, WST-1 | – | 24 h | CC50 | > 100 µM
Cn1nc2c(=O)n(C3CC3)ncc2c1[C@](O)(c1cnc(C(F)(F)F)c(Cl)c1)C(F)(F)F | – | metabolic stability | male Sprague-Dawley rat, hepatocytes | 0.5 µM, pH 7.4 | hepatocyte CLint | 0.9 µL/min/10⁶ cells
Cc1ccc(Cn2cc(C(=O)NN)c(=O)c3cc(Oc4ccccc4)ccc32)cc1 | – | metabolic stability | male rat, liver microsomes | 1 µM | microsomal CLint | < 11.6 µL/min/mg
CN/C(=N/CCSCc1nc[nH]c1C)NC#N | – | metabolic stability | human, hepatocytes | 0.5 µM, pH 7.4 | hepatocyte CLint | 2.15 µL/min/10⁶ cells
CC1(F)CN(C(=O)Cn2c(=O)c(C(=O)NCc3ccc(Cl)cc3)cc3nc(N4CCNC4=O)cnc32)C1 | B-95-8 | cell growth or viability, ATP luminescence | – | 5 days | CC50 | 3.59 µM
COC(=O)COc1c(Cc2cc(C(C)(C)CC(C)(C)C)cc(-n3nc4ccccc4n3)c2OCC(=O)OC)cc(C(C)(C)CC(C)(C)C)cc1-n1nc2ccccc2n1 | MCF7 | cell growth or viability, MTT | – | 10 µM, 48 h | viability | 4.9%
